Experimental findings from ChEMBL document CHEMBL2429834, “Potent histone deacetylase inhibitors derived from 4-(aminomethyl)-N-hydroxybenzamide with high selectivity for the HDAC6 isoform” (J Med Chem, 2013) are described below.

Data set [1] has as its target 72 kDa type IV collagenase (Homo sapiens) (UniProt P08253). The data set can be described thus: Inhibition of MMP2 (unknown origin).
A short description of data set [2]: Efflux ratio of permeability in human Caco2 cells at pH 7.4. It is filed as ADME, cell-based. Particulars: Caco-2, pH 7.4.
The target of data set [3] is T1, Matrix metalloproteinase-17 (Homo sapiens) (UniProt Q9ULZ9).
T1 sequence (whole entry): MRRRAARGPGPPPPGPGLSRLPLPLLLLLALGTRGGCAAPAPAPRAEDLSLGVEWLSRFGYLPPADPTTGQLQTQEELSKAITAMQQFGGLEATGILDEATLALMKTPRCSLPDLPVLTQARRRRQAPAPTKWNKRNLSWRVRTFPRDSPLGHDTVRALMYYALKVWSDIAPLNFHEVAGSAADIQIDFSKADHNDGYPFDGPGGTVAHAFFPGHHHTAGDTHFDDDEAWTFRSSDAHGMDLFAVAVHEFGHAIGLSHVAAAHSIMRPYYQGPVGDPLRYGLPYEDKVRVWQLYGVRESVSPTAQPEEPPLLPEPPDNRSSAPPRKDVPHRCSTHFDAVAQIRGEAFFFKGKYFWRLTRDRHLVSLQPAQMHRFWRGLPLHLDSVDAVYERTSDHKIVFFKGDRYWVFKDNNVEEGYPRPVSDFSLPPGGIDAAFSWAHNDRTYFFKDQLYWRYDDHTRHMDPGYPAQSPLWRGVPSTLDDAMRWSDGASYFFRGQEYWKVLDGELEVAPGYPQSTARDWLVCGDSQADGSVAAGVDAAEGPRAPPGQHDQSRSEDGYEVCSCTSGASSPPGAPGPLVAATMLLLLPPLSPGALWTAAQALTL
The data set can be described thus: Inhibition of MMP4 (unknown origin).

The target in data set [4] is T2, Protein deacetylase HDAC6 (Homo sapiens) (UniProt Q9UBN7).
T2 sequence (whole entry): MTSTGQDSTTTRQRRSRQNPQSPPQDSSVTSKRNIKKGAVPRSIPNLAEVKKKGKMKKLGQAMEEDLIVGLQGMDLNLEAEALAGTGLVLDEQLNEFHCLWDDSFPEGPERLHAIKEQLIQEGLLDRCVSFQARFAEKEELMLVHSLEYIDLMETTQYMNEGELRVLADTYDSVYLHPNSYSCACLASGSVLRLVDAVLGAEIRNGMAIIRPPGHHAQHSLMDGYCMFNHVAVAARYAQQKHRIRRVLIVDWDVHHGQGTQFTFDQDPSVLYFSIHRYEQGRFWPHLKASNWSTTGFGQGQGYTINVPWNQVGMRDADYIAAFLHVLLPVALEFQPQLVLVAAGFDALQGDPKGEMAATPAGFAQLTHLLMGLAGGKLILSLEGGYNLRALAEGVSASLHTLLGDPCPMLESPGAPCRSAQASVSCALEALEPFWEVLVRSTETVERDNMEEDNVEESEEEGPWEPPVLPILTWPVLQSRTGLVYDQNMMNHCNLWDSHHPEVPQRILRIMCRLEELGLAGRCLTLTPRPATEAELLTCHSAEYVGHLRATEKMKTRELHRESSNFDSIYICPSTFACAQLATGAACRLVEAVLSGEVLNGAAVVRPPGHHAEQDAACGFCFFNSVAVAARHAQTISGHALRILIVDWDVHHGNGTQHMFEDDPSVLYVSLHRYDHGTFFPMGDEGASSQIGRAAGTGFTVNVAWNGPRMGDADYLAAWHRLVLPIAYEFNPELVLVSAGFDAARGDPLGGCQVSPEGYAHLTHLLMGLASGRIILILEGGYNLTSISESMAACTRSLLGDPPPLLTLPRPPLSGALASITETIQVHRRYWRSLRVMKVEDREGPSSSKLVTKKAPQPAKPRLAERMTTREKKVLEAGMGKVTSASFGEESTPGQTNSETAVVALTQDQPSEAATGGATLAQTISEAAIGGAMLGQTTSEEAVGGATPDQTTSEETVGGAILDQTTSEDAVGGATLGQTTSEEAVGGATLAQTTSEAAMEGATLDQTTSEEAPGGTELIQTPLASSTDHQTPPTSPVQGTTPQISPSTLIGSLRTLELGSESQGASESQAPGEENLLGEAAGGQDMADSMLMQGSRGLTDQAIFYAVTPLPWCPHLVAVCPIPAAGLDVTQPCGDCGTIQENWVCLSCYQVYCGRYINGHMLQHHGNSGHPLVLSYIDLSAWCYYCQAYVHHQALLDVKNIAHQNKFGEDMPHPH
The data set can be described thus: Inhibition of HDAC6 in human HeLa cells assessed as inhibition of acetyl histone hydrolysis at 10 uM after 24 hrs by immunofluorescence assay relative to control. The data set is classed as cell-based. In short, it runs like this:
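HeLa cells (8000/well, MEM with 10% FBS) given compound 24 h (histone) or 6 h (tubulin). Fixed in 4% paraformaldehyde, permeabilized with 0.5% Triton X-100, stained with anti-acetyl-lysine or anti-acetyl-tubulin and Alexa 488 secondary plus Hoechst. Imaged at nine sites per well, 20×; percent inhibition relative to 0.2% DMSO controls.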

Sequence of 72 kDa type IV collagenase (Homo sapiens) (P08253 110-660 limits assumed): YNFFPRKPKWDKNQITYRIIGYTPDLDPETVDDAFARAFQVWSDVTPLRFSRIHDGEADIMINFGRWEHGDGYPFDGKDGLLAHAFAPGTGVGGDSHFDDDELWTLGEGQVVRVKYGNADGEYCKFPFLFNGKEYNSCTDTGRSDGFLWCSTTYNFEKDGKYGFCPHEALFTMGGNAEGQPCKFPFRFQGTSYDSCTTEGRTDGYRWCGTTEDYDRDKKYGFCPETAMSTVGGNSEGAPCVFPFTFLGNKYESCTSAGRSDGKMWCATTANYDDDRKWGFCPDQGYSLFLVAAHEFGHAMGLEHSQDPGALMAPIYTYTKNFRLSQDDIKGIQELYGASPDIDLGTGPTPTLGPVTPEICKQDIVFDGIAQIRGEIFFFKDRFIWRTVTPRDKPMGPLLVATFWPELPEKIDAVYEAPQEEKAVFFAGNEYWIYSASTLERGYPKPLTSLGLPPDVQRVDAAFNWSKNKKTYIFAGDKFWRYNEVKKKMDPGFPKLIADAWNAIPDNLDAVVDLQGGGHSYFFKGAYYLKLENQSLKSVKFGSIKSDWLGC

With `Cn1cccc1C(=O)N1CCc2cc(C(=O)NO)ccc2C1`, the INH in data set [1] and in data set [3] was over 100 µM in each case. For the same molecule, the efflux ratio in data set [2] stood at 1.5.

In the case of `Cn1cccc1C(=O)NCc1ccc(C(=O)NO)cc1`, the inhibition in data set [4] amounted to 26%.

Broadly, the efflux ratio is the permeability from basolateral to apical divided by that in the opposite direction, in the common usage. In general, inhibition refers to the relative decrease from the control value, in per cent.
